Usually IC50 stands for the midpoint of a concentration-inhibition curve.

Structures are written as SMILES.

Common to all, as to type: functional, cell-based
The subject of one assay is NCI-H1650. Description: Antiproliferative activity against human NCI-H1650 cells assessed as decrease in cell viability after 48 hrs by MTT assay. The following applies: NCI-H1650, 48 h. The procedure, abridged: (§1)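 Cells in exponential growth seeded at 3000 per well and allowed 24 h. Medium then replaced with fresh medium holding a range of compound concentrations, followed by 48 h incubation. Viability read by MTT at 570 nm. IC50 is the concentration giving 50% inhibition of proliferation, reported as mean ± SD of three independent experiments.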
A general note: Formazan colour is commonly taken as a measure of viable cells.

In a further assay the test system is MGC-803. Description: Antiproliferative activity against human MGC803 cells assessed as decrease in cell viability after 48 hrs by MTT assay. The following applies: MGC-803, 48 h. In a few lines:
as §1

For the next assay, the system named is ECa-109 cell line. Description: Antiproliferative activity against human EC109 cells assessed as decrease in cell viability after 48 hrs by MTT assay. To be noted: ECa-109, 48 h. The procedure, abridged: as §1
For the next assay, the system named is MKN-45. Description: Antiproliferative activity against human MKN45 cells assessed as decrease in cell viability after 48 hrs by MTT assay. The following applies: MKN-45, 48 h. The procedure, abridged: as §1

In the case of `CCCSc1nc(NCC2CCCCC2)c2ncc(=O)n(Cc3ccccc3)c2n1`, the concentration for half-maximal inhibition (IC50) in the assay on NCI-H1650 is greater than 64 µM; in the assay on MGC-803 it was 30.4 µM; in the assay with ECa-109 cell line, 36 µM; with MKN-45 it was 21 µM.

As to `CCCSc1nc(N2CCN(C)CC2)c2ncc(=O)n(CC(C)C)c2n1`, the IC50 was found to be 45.4 µM with NCI-H1650, 17.2 µM in the assay with MGC-803, 37.5 µM in the assay on ECa-109 cell line and 16.8 µM in the assay on MKN-45.

As to `Cc1nc(N2CCN(C)CC2)c2ncc(=O)n(Cc3ccccc3)c2n1`, the IC50 is greater than 64 µM in the assay on NCI-H1650, greater than 64 µM in the assay with MGC-803, 39 µM in the assay on ECa-109 cell line and greater than 64 µM in the assay on MKN-45.

Turning to `CCCSc1nc(N2CCSCC2)c2ncc(=O)n(Cc3ccccc3)c2n1`, the IC50 in the assay with NCI-H1650 is 54.8 µM; in the assay on MGC-803, 34.7 µM; in the assay on ECa-109 cell line it was greater than 64 µM; in the assay on MKN-45, greater than 64 µM.

In the case of `CCCSc1nc(N2CCN(C)CC2)c2ncc(=O)n(CC3CCCCC3)c2n1`, the IC50 with NCI-H1650 was 51.8 µM; in the assay on MGC-803, 53.7 µM; with ECa-109 cell line, greater than 64 µM; with MKN-45, 17.9 µM.

Take `CCCSc1nc(N2CCN(C)CC2)c2ncc(=O)n(Cc3cccs3)c2n1`: the IC50 in the assay on NCI-H1650 is greater than 64 µM; in the assay with MGC-803, 16.4 µM; in the assay with ECa-109 cell line, 19.7 µM; in the assay on MKN-45, 11.3 µM.

For `CCCSc1nc(Nc2ccccc2)c2ncc(=O)n(Cc3ccccc3)c2n1`, the IC50 in the assay on NCI-H1650 is greater than 64 µM; in the assay on MGC-803, 36.6 µM; in the assay with ECa-109 cell line it was 19 µM; in the assay on MKN-45, 38.6 µM.

On to `CCCSc1nc(Nc2cc(OC)c(OC)c(OC)c2)c2ncc(=O)n(Cc3ccccc3)c2n1`, for which the IC50 in the assay with NCI-H1650 was 36.9 µM; with MGC-803 it was 15 µM; with ECa-109 cell line, 38.7 µM; in the assay with MKN-45, 14.2 µM.

Take `CCCSc1nc(N2CCN(C)CC2)c2ncc(=O)n(CCCc3ccccc3)c2n1`: the IC50 in the assay with NCI-H1650 was greater than 64 µM; with MGC-803, 13.8 µM; in the assay on ECa-109 cell line, 18.3 µM; with MKN-45 it was 9.97 µM.

Source of the values: ChEMBL document CHEMBL4251558, “Synthesis and preliminary antiproliferative activity of new pteridin-7(8H)-one derivatives” (Eur J Med Chem, 2018).
